Assay outcomes (PubChem BioAssay)
p47phox inh: blocks human p47phox regulatory protein of NADPH oxidases; P14598; p47phox/p22phox peptide binding, fluorescence polarization, 2 h; inhibition, % at 24.7 µM; 220,000 compounds, 0.53% hits; AID 1274;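 active = inhibition above about 30%, limit read from the data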;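 note: 0% = p47phox with labelled peptide and 100% = labelled peptide alone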
HMGR II inh: blocks class II HMG-CoA reductase of Enterococcus faecalis; purified E. faecalis HMGR, NADPH absorbance 340 nm kinetic; inhibition, % at 10 µM; 190,000 compounds, 0.41% hits;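 active = inhibition above a set limit, the median over all tested compounds plus 3 SD, cut at about 9.5% in these data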;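 note: enzyme runs in reverse so mevalonate oxidation gives rising NADPH absorbance; 0% = complete reaction with DMSO and 100% = background rate lacking mevalonate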
Diaph inh CS: inhibits diaphorase or chemically oxidizes, flagging diaphorase assay artifacts; diaphorase resazurin-to-resorufin fluorescence, NADH, 16 min; bacterial (C. kluyveri) enzyme, not human; inhibition, % at 20 µM; 190,000 compounds, 0.69% hits;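 active = primary screen inhibition at 20 µM above a set limit, cut at about 50% in these data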;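 note: plate controls were DMSO with full reaction for no effect and wells lacking NADH for full effect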
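Assay system: diaphorase enzyme from Clostridium kluyveri; Input: enzyme working solution with 0.14 U/mL diaphorase; Timing: 16 min at room temperature; Technique: resorufin fluorescence, excitation 544 nm, emission 590 nm; Benchmarks: positive control minus NADH, DMSO neutral control.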
ABCG2 inh: blocks JC-1 efflux by human ABCG2 transporter; Q9UNQ0; IgMXP3 cells, flow cytometry; inhibition, % at 6.6 µM; 190,000 compounds, 0.1% hits; AID 1325;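 active = inhibition above 80%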;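 note: 0% = DMSO and 100% = nicardipine control wells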
Target sequence (Q9UNQ0 whole entry, looked up): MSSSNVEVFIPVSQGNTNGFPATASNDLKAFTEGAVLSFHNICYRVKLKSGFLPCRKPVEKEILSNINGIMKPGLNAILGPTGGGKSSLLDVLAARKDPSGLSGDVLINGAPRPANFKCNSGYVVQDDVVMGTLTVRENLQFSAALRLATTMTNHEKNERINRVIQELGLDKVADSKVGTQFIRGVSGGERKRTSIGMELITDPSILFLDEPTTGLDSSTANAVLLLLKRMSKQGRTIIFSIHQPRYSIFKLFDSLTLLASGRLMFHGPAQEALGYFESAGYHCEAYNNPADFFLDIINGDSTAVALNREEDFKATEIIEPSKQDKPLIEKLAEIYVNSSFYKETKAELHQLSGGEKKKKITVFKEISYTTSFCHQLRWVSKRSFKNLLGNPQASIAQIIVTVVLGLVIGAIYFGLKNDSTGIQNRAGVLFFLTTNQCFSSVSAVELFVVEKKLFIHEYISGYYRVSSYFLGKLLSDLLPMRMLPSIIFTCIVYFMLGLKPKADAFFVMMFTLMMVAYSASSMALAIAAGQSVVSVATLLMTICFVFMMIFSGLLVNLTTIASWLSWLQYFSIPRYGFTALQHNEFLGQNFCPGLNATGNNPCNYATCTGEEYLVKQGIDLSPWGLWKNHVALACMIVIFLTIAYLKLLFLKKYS
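Times: 10 min at 25 °C | Test system: Two drug-resistant human cell lines, ABCG2 and ABCB1 | Quantity: 3 million cells/mL final, two lines in 1:1 ratio | Signal: Flow cytometry, 530 nm JC-1 signal | Dosing: Compound at 6.6 µM | Controls: Nicardipine and DMSO wells | Reagent: JC-1 as fluorescent efflux pump substrate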
Diaphorase act: activates diaphorase or chemically reduces, flagging diaphorase assay artifacts; Diaphorase/resazurin coupled assay, resorufin fluorescence, 16 min; stronger effect = higher value; 1 = vehicle wells, 0 = NADH-free wells; activation factor at 20 µM; 190,000 compounds, 0.005% hits; AID 1229;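 active = diaphorase activity raised at least twofold by the compound at 20 µM; inactive = activation factor below 2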
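Material: bacterial diaphorase enzyme (C. kluyveri); amount: enzyme 0.07 U/mL final; reagent: NADH substrate 0.114 mM plus resazurin dye 0.1 mM, final; doses: single compound dose of 20 µM, 1% DMSO final; timing: 16 min enzyme reaction, ambient temperature; measured by: fluorescence of resorufin, 544 nm excitation, 590 nm emission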
ABCB1 block: human ABCB1 inhibition, ABCG2 as counter-screen; inhibition, % at 6.6 µM; CCRF-Adr cells, JC-1 efflux, flow cytometry; 190,000 compounds, 0.067% hits; in the data active = inhibition above about 40%;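 note: 0% = vehicle and 100% = reference inhibitor; higher value means more JC-1 retained so stronger ABCB1 efflux block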
Numbers without * were called inactive; / = no result shown. Compounds with a hit are over-represented: about 1.6% of the library has one in this group of screens.

SMILES	p47phox inh	HMGR II inh	Diaph inh CS	ABCG2 inh	Diaphorase act	ABCB1 block
O=C(NCC1CCCO1)C1CCCCN1S(=O)(=O)c1ccc(F)cc1 (stereo unspecified)	36*	-2	4	2	1	1
CCN(Cc1nc2ccccc2c(=O)[nH]1)Cc1nc2cc(OC)c(OC)cc2c(=O)[nH]1	-9	-7	23	0	0.8	0
CC(C)CNC(=O)CSc1ccc(Cl)cc1	-10	37*	13	2	0.9	0
Cc1ccc(C2=NN(C(=O)CCl)C(c3cccs3)C2)o1 (stereo unspecified)	0	-4	18	0	0.8	0
Cc1cccc2nc(-c3ccco3)c(Nc3ccc4c(c3)OCO4)n12	-7	-3	72*	8	0.3	2
CN(CCO)C(=O)C(c1ccccc1)c1ccccc1	-7	/	/	/	/	/
Cc1nnc(SCC(=O)Nc2ccccc2NC(=O)CSc2nnc(C)s2)s1	-20	4	8	2	0.9	0
Cc1csc2nc(CNC(=O)C3CCCCC3)cn12	-1	3	11	5	0.9	1
N#C/C(C(N)=O)=c1/ccc2c(c1)N1C3=C(CCCC3)CC3CCCCC31N=2 (stereo unspecified)	15	1	91*	4	0.1	1
COc1ccc(NC(=O)Cn2cccc2)cc1Cl	-1	11*	10	2	0.9	0
CCNc1ccc(Br)cc(C(=O)/C=C/c2ccc3c(c2)OCO3)c1=O	-7	-1	59*	-1	0.4	0
CC1(C)Cc2ccccc2C2=NNC(=O)C2=N1	-2	0	69*	-1	0.3	0
CC1CCCc2sc3ncn(N)c(=N)c3c21 (stereo unspecified)	6	1	-10	23	1.1	1
NC(=S)n1[nH]c(-c2ccc([N+](=O)[O-])cc2)c(N=Nc2ccc(O)cc2)c1=O	12	-3	20	-14	0.8	-2
COc1ccc(N=Cc2c(O)n(-c3ccc(OC)cc3)c(=O)c3ccccc23)cc1	33*	-2	22	6	0.8	0
CCOC(=O)C1=C(C)NC(=O)CC1c1cc2c(cc1[N+](=O)[O-])OCO2 (stereo unspecified)	-9	-4	72*	4	0.3	2
O=C(NCCN1CCN(c2ccccc2)CC1)c1ccc2c(c1)[nH]c(=S)n1c3ccccc3nc21	6	9.6*	8	-1	0.9	-1
Cc1[nH][nH]c(=O)c1C(c1ccc(-c2ccc(Cl)cc2Cl)o1)c1c(C)[nH][nH]c1=O	-32	10*	38	0	0.6	0
CC1=C(C#N)C(=O)NC(=O)/C1=C\c1ccc(-c2ccc(C)cc2[N+](=O)[O-])o1	-6	0	57*	-7	0.4	-2
CCOc1ccc(-c2nnn(CC(=O)Nc3ccccc3OC)n2)cc1OCC	31*	-7	7	4	0.9	1
CCNC(=O)N1CCN(C(=O)NCC)CC1	8	1	-13	0	1.1	0
O=C(NCc1ccc2c(c1)OCO2)c1ccc(-n2cnnn2)cc1	4	-3	-4	6	1	1
CCOC(=O)c1ccc(N2C(=O)C(CC(=O)NC)N(CCc3ccc(OC)c(OC)c3)C2=S)cc1 (stereo unspecified)	11	-5	-12	1	1.1	0
Cc1ccc(OCC(=O)NNc2c3ccccc3nc3ccccc23)cc1	30*	-1	5	19	0.9	3
CCOc1nc(NCc2ccco2)nc(Nc2ccccc2F)n1	-5	13*	18	14	0.8	1
SMILES	p47phox inh	HMGR II inh	Diaph inh CS	ABCG2 inh	Diaphorase act	ABCB1 block
O=C(O)CCC(=O)N1CCOc2ccc(Cl)cc21	37*	-5	13	3	0.9	0
COC(Cc1nnc(SC)n1-c1ccccc1)OC	-6	4	11	3	0.9	1
CCOC(=O)N1CCN(c2cc(NCCC(=O)O)c3c4c(onc24)-c2ccccc2C3=O)CC1	-7	0	57*	-1	0.4	0
CN(C)c1ccc(/C=C/C=C2/SC(=S)N(c3ccccc3)C2=O)cc1	107*	3	24	6	0.8	1
CCOc1ccc(-c2csc(/C(C#N)=C\c3ccc(O)c([N+](=O)[O-])c3)n2)cc1	-9	-1	87*	-3	0.1	-1
CCOC(=O)c1ccc(N(C(=O)c2cnccn2)C(C(=O)NC2CCCCC2)c2cn(C)nc2C)cc1 (stereo unspecified)	3	15*	-18	-1	1.2	0
COCCNC(=S)Nc1ccc2nsnc2c1	-7	5	53*	8	0.5	1
Cc1ccc(C2C=NN(c3ccccc3)C2=O)cc1 (stereo unspecified)	3	10*	8	6	0.9	1
Cn1cccc1/C=N/n1c(-c2ccc(Cl)cc2Cl)n[nH]c1=S	-4	1	72*	2	0.3	0
O=C(c1ccc([N+](=O)[O-])c(CS(=O)(=O)c2ccc(Cl)cc2)c1)N1CCCCC1	-4	-1	15	1	0.8	1
CN(C)c1ncc(C2=C(Cl)C(=O)C(N3CCCC3)=C(Cl)C2=O)s1	1	7	/	-1	/	0
CC1=CC(=O)c2c(O)ccc(O)c2C1=O	-23	-3	54*	1	0.5	8
CC1=CC(=Nc2c(C)n(C)n(-c3ccccc3)c2=O)C=C(C)C1=O	-13	-3	70*	1	0.3	0
CCN1CCN(C(=O)c2cc3cc([N+](=O)[O-])ccc3oc2=O)CC1	-6	3	5	3	0.9	0
O=C1c2ccccc2NC(c2ccc(Cl)cc2Cl)N1O (stereo unspecified)	-15	15*	7	1	0.9	0
CCOC(=O)Nc1cccc(NC(=O)c2ccccc2F)c1	-8	-4	12	17	0.9	1
CC1(C)Cc2ccccc2C(Nn2cnnc2)=N1	2	-1	12	-1	0.9	0
O=C(CSc1nnc(Cc2ccccc2)n1-c1ccc(F)cc1)N1CCOCC1	-4	1	-5	2	1	0
CC(NC(=O)C(Cc1ccccc1)NC(=O)c1ccccc1)C(=O)O (stereo unspecified)	-8	-5	6	-6	0.9	0
O=C(/N=C1\NC(=O)C(F)(C(F)(F)F)S1)NC1CCCCC1 (stereo unspecified)	-9	-5	24	0	0.8	0
COc1ccccc1S(=O)(=O)Nc1ccc2cn[nH]c2c1	-8	-6	9	1	0.9	0
COc1ccc(CN2C(=O)[C@@H]3C(c4ccccc4Cl)=NO[C@@H]3C2=O)cc1	7	11*	10	2	0.9	1
CCOC(=O)c1c(C)oc2c1c(C=NCCC(=O)O)c(O)c1ccccc12	-9	-3	71*	1	0.3	0
